SMILES strings stand for the structures. Read-outs that look alike come from different tables or passages of the source.

These results are taken from paper PMC12519076 (RSC Advances, 2025).

For data set [1] the following is noted: following intraperitoneal administration; cited from earlier work.
Data set [2] is classed as in vivo, mice. The settings on record: for Detection in the brain: oral administration; for Detection in plasma: mice sacrificed 12 h after food intake. A digest of the protocol:
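Male C57BL/6 mice, 7 weeks old, fed a high-fat diet with 1% w/w orange peel extract for 6 weeks, with 0.65% carnitine in drinking water. Tissues were homogenized under liquid nitrogen. Tissues, plasma (cardiac puncture, EDTA) and urine were extracted in methanol with 0.1% DMSO; taxifolin was the internal standard. Separation on a C30 column with a formic acid water/acetonitrile gradient; positive ESI, SRM. Values expressed as tissue–peel ratio.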

The format of data set [3] is in vivo, mice. The settings on record: by number of metabolites identified. A digest of the protocol:
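Male C57BL/6 mice, from 7 weeks old, given high-fat chow containing 1% w/w orange peel extract for 6 weeks, with 0.65% carnitine in water. Methanol/0.1% DMSO extracts were run by UHPLC on a C30 column at 40 °C, 0.1% formic acid water/acetonitrile gradient 2–100% B, 0.2 mL min−1, with Q-Exactive Orbitrap detection. Metabolites were assigned to parent PMFs by key-ion patterns.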

Data set [4] relates to spatial learning impairments induced by Aβ1-42. Conditions: oral administration for four weeks; cited from earlier work.
The next data set has as its system acetylcholinesterase. The settings on record: cortex and hippocampus; cited from earlier work.

In the case of `COc1cc(-c2cc(=O)c3c(OC)c(OC)c(OC)c(OC)c3o2)ccc1O` [4′-demethylnobiletin], the “Detection in the brain” value in data set [1] is “detected in the brain”.

Regarding `COc1ccc(-c2cc(=O)c3cc(OC)c(OC)c(OC)c3o2)cc1OC` [PMF 1, 6,7,8,3′,4′-pentamethoxyflavone], in data set [2], the “Detection in the brain” value is “found” and the Detection in plasma entry is “detected”. Moreover, the “Detection in the testes” value in data set [2] (testes) was “detected”.

In the case of `COc1ccc(-c2cc(=O)c3c(OC)c(OC)c(OC)c(OC)c3o2)cc1OC` [PMF 3, nobiletin], in data set [2], the “Detection in the brain” value was “found”, the “Detection in the kidney” value is “detected”, the “Detection in the liver” value is given as “detected” and the Detection in plasma result is “detected”. Further, in data set [2] (testes), the “Detection in the testes” value is recorded as “not detected”. The “Urine–peel ratio relative to other non-hydroxylated PMFs” value in data set [2] (urine) was “approximately two times higher”. In addition, in data set [3], the “Extent of metabolism among the 11 PMFs” value is reported as “most extensively metabolized”. The “Effect on spatial learning impairments induced by Aβ1-42, Morris water maze test” value in data set [4] is “prevent spatial learning impairments”. Moreover, the Acetylcholinesterase activity entry in the data set on acetylcholinesterase is reported as “enhanced”.

As to `COc1ccc(-c2oc3c(OC)c(OC)c(OC)c(OC)c3c(=O)c2OC)cc1OC` [PMF 5, 3,5,6,7,8,3′,4′-heptamethoxyflavone], in data set [2], the “Detection in the brain” value is given as “found”, the “Detection in the liver” value is “detected” and the Detection in plasma result was “detected”. The “Detection in the testes” value in data set [2] (testes) is “not detected”.

On to `COc1ccc(-c2cc(=O)c3c(OC)c(OC)c(OC)c(OC)c3o2)cc1` [PMF 6, tangeretin], for which, in data set [2], the “Detection in the brain” value is listed as “found”, the “Detection in the kidney” value is recorded as “detected”, the “Detection in the liver” value is listed as “detected” and the Detection in plasma result is recorded as “detected”. Also, in data set [2] (testes), the “Detection in the testes” value is “not detected”.

For `COc1ccc(-c2cc(=O)c3c(O)c(OC)c(OC)c(OC)c3o2)cc1OC` [PMF 8, 5-hydroxy-6,7,8,3′,4′-pentamethoxyflavone], in data set [2], the “Detection in the brain” value is “not detected”, the “Detection in the kidney” value is on record as “detected” and the “Detection in the liver” value is “detected”. For the same compound, the “Feces-peel ratio relative to that of PMF 11” value in data set [2] (feces) is “twice as high”. For the same compound, in data set [2] (testes), the “Detection in the testes” value is listed as “detected”; the “Testes-to-peel ratio relative to the detected major PMFs 1 and 4” value was in the range of 10 to 14 times. Besides, in data set [3], the “Extent of metabolism among the 11 PMFs” value was “most extensively metabolized”.

Take `COc1ccc(-c2oc3c(OC)c(OC)cc(O)c3c(=O)c2OC)cc1OC` [PMF 9, 5-hydroxy-3,7,8,3′,4′-pentamethoxyflavone]: in data set [2], the “Detection in the brain” value was “not detected” and the “Detection in the liver” value is recorded as “detected”.

Turning to `COc1ccc(-c2cc(=O)c3c(OC)c(OC)c(OC)cc3o2)cc1OC` [PMF 10, sinensetin], in data set [2], the “Detection in the brain” value is “found” and the “Detection in the liver” value was “detected”.

With `COc1ccc(-c2oc3c(OC)c(OC)c(OC)c(O)c3c(=O)c2OC)cc1OC` [PMF 11, 5-hydroxy-3,6,7,8,3′,4′-hexamethoxyflavone], in data set [2], the “Detection in the brain” value is reported as “not detected” and the “Detection in the liver” value is “not detected”.
